pIC50: −log10 of the molar value. Values after ≈ are worked out from the molar mass of the structure shown.
How the values were obtained:
Staphylococcus aureus [1] = assay: Antibacterial activity against methicillin-resistant Staphylococcus aureus strains 15 1 to 4 assessed as reduction in bacterial growth incubated for 18 to 20 hrs by CLSI based microdilution method; type: functional; details: time 18-20 hrs
In short: (§1)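 Broth microdilution per CLSI. Compounds dissolved in DMSO (levofloxacin and meropenem in water) as 64 μg/mL stock, then serial twofold dilutions in broth giving 64 to 0.008 μg/mL. […] Clinical isolates tested as several strains per group; racemic GP-1 served as positive control; values given as MIC ranges.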

Pseudomonas aeruginosa = assay: Antibacterial activity against multidrug resistant Pseudomonas aeruginosa strains 15 1 to 3 assessed as reduction in bacterial growth incubated for 18 to 20 hrs by CLSI based microdilution method; type: functional; details: time 18-20 hrs; in short: as §1
[2] = tested on: Staphylococcus epidermidis; assay: Antibacterial activity against methicillin-sensitive Staphylococcus epidermidis strains 15 1 to 4 assessed as reduction in bacterial growth incubated for 18 to 20 hrs by CLSI based microdilution method; type: functional; details: time 18-20 hrs; in short: as §1
[3] = tested on: Staphylococcus epidermidis; assay: Antibacterial activity against methicillin-resistant Staphylococcus epidermidis strains 15 1 to 4 assessed as reduction in bacterial growth incubated for 18 to 20 hrs by CLSI based microdilution method; type: functional; details: time 18-20 hrs; in short: as §1
Escherichia coli [4] = assay: Antibacterial activity against Escherichia coli ATCC 35218 strains 15 1 to 3 assessed as reduction in bacterial growth incubated for 18 to 20 hrs by CLSI based microdilution method; type: functional; details: time 18-20 hrs
In short: (§2)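 CLSI broth microdilution. Compounds in DMSO (levofloxacin and meropenem in water), serial twofold dilutions in broth, 64 to 0.008 μg/mL. […] Results reported as MIC ranges across strains.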

Escherichia coli [5] = assay: Antibacterial activity against ESBL-producing Escherichia coli ATCC 35218 strains 15 1 to 3 assessed as reduction in bacterial growth incubated for 18 to 20 hrs by CLSI based microdilution method; type: functional; details: time 18-20 hrs; in short: as §2
Staphylococcus aureus [6] = assay: Antibacterial activity against methicillin-sensitive Staphylococcus aureus strains 15 1 to 4 assessed as reduction in bacterial growth incubated for 18 to 20 hrs by CLSI based microdilution method; type: functional; details: time 18-20 hrs; in short: as §1
[7] = target: hERG (KCNH2) potassium channel (Homo sapiens, UniProt Q12809); assay: Inhibition of hERG potassium channel assessed as maximum inhibition rate at 40 uM at -80 mV holding potential incubated for 120 seconds by whole cell-automated voltage clamp analysis assay relative to control; type: toxicity; details: time 120 sec
Sequence of hERG (KCNH2) potassium channel (Q12809 whole entry): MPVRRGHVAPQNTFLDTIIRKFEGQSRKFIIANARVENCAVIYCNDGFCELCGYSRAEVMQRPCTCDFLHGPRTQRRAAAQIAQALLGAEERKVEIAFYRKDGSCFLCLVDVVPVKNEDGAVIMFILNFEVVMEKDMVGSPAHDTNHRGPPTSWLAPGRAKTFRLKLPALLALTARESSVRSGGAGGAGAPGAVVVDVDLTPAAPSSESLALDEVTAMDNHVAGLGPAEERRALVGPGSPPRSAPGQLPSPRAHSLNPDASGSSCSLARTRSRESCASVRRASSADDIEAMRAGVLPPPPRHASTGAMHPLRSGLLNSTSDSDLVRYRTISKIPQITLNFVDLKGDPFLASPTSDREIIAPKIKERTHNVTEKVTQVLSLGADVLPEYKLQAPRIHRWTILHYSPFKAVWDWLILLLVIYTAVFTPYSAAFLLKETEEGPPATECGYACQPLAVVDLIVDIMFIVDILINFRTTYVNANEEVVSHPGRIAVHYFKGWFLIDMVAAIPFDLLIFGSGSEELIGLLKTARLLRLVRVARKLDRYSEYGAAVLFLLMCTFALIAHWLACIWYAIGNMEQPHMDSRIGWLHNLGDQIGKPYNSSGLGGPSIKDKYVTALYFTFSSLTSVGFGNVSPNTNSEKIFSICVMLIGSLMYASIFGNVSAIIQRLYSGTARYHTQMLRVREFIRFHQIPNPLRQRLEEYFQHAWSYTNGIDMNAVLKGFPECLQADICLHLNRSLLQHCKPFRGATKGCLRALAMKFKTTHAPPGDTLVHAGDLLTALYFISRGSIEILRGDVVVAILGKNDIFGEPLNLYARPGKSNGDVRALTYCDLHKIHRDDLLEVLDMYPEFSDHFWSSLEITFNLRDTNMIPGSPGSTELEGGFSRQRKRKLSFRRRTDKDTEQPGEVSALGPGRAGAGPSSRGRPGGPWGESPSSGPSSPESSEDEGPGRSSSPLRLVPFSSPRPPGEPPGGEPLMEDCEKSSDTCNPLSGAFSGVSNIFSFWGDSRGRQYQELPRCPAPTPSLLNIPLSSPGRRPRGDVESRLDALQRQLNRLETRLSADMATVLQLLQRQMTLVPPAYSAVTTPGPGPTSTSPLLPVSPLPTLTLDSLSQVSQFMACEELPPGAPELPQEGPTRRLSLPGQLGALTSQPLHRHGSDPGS
In short: (§3)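 Automated whole-cell patch clamp, holding potential −80 mV. Voltage protocol applied every 20 s. Baseline set with external solution containing 0.1% DMSO and stabilised 3 min. Compound applied until steady state, at least 3 min, then washout. Maximum tested concentration 40 μM, or 3 μM for cisapride as positive control.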

[8] = target: Voltage-gated inwardly rectifying potassium channel KCNH2 (Homo sapiens, UniProt Q12809); assay: Inhibition of hERG potassium channel assessed as […] at -80 mV holding potential incubated for 120 seconds by whole cell-automated voltage clamp analysis assay; type: toxicity; in short: as §3
Sequence of Voltage-gated inwardly rectifying potassium channel KCNH2 (Q12809 whole entry): as above

[9] = Volume of distribution at the steady state in Sprague-Dawley rat at 4 mg/kg, iv measured upto 24 hrs by LC-MS/MS analysis; type: ADME, organism-based; details: in vivo, read-out: Vdss
In short: (§4)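 Male Sprague-Dawley rats, n = 3 per group, single intravenous dose. For 4 mg/kg: 180–280 g rats, vehicle 5% DMSO + 5% EtOH + 40% PEG300 + 50% saline, blood from the retrobulbar vein at 0.05–24 h. For 5 and 20 mg/kg: 180–300 g rats, vehicle 5% DMSO + 5% solutol + 90% saline, sampled at 0.083–24 h. Plasma quantified by LC/MS/MS. Parameters from mean plasma concentration by noncompartmental analysis; values are mean ± standard deviation.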

[10] = Elimination half life in Sprague-Dawley rat at 4 mg/kg, iv measured upto 24 hrs by LC-MS/MS analysis; type: ADME, organism-based; details: in vivo, read-out: beta t1/2 (converted); in short: as §4
[11] = AUC (0 to infinity) in Sprague-Dawley rat at 4 mg/kg, iv measured upto 24 hrs by LC-MS/MS analysis; type: ADME, organism-based; design: time < 24 hrs, dose 4 mg/kg, route iv; details: in vivo; in short: as §4
[12] = Clearance in Sprague-Dawley rat at 4 mg/kg, iv measured upto 24 hrs by LC-MS/MS analysis; type: ADME, organism-based; details: in vivo; in short: as §4
[13] = MRT in Sprague-Dawley rat at 4 mg/kg, iv measured upto 24 hrs by LC-MS/MS analysis; type: ADME, organism-based; details: in vivo; in short: as §4

Work on `CCC(CN)=C1CN(c2nc(Sc3ccc(Br)cn3)nc3[nH]c4c(NC)cc(F)cc4c23)C1` yielded an MIC (Staphylococcus aureus [1]) of 0.5 µg/mL (≈ 0.946 µM), an MIC (Pseudomonas aeruginosa) greater than 16 µg/mL and an MIC [2] of 0.25 µg/mL (≈ 0.473 µM). The MIC [3] was 0.25 µg/mL (≈ 0.473 µM), the MIC (Escherichia coli [4]) was greater than 1 µg/mL and the MIC (Escherichia coli [5]) was greater than 2 µg/mL. The MIC (Staphylococcus aureus [6]) was 1 µg/mL (≈ 1.89 µM).

`CNc1cc(F)cc2c1[nH]c1nc(Oc3cnc(C)nc3)nc(N3CCC(=C(C)CN)CC3)c12` showed an MIC (Staphylococcus aureus [1]) of 0.125 µg/mL (≈ 0.27 µM), an MIC (Pseudomonas aeruginosa) greater than 8 µg/mL and an MIC [2] of 0.03 µg/mL (≈ 0.0649 µM). The MIC [3] was less than 0.008 µg/mL, the MIC (Escherichia coli [4]) was 0.25 µg/mL (≈ 0.541 µM) and the MIC (Escherichia coli [5]) was 2 µg/mL (≈ 4.32 µM). It also gave an MIC (Staphylococcus aureus [6]) of 0.125 µg/mL (≈ 0.27 µM).

Compound `CCC(CN)=C1CN(c2nc(N)nc3[nH]c4c(NC)cc(F)cc4c23)C1` has an MIC (Staphylococcus aureus [1]) of 4 µg/mL (≈ 11.3 µM), an MIC (Pseudomonas aeruginosa) of no less than 16 µg/mL and an MIC [2] of 2 µg/mL (≈ 5.63 µM). It also gave an MIC [3] of 4 µg/mL (≈ 11.3 µM), an MIC (Escherichia coli [4]) of 2 µg/mL (≈ 5.63 µM) and an MIC (Escherichia coli [5]) of 4 µg/mL (≈ 11.3 µM). The MIC (Staphylococcus aureus [6]) was greater than 4 µg/mL.

`CNc1cc(F)cc2c1[nH]c1nc(Oc3cnc(C)nc3)nc(N3CC(=C(F)CN)C3)c12` gave an inhibition at 2 min, 40 µM [7] of 3.2%, an MIC (Staphylococcus aureus [1]) of 0.015 µg/mL (≈ 0.0342 µM) and an MIC (Pseudomonas aeruginosa) greater than 16 µg/mL. It also gave an MIC [2] of 0.125 µg/mL (≈ 0.285 µM), an MIC [3] of 0.015 µg/mL (≈ 0.0342 µM) and an MIC (Escherichia coli [4]) of 0.06 µg/mL (≈ 0.137 µM). It also gave an MIC (Escherichia coli [5]) of 0.25 µg/mL (≈ 0.57 µM), a pIC50 [8] of less than 4.40 and an MIC (Staphylococcus aureus [6]) of 0.015 µg/mL (≈ 0.0342 µM).

For `CCC(CO)=C1CN(c2nc(Oc3cnc(C)nc3)nc3[nH]c4c(NC)cc(F)c(F)c4c23)C1`, the Vd [9] was 68.4 L/kg, the MIC (Pseudomonas aeruginosa) was greater than 8 µg/mL and the half-life [10] was 6.5 h. The MIC [2] was less than 0.03 µg/mL, the AUC(0-inf) [11] was 517 ng·h/mL and the MIC (Escherichia coli [4]) was 32 µg/mL (≈ 68.5 µM). The MIC (Escherichia coli [5]) was 0.25 µg/mL (≈ 0.535 µM), the clearance [12] was 141 mL/min/kg and the MIC (Staphylococcus aureus [6]) was less than 0.03 µg/mL. It also gave an MRT [13] of 8.3 h.

For `CNc1cc(F)cc2c1[nH]c1nc(Oc3cnc(C)nc3)nc(N3CCC(=CCN)CC3)c12`, the MIC (Staphylococcus aureus [1]) was 0.5 µg/mL (≈ 1.11 µM), the MIC (Pseudomonas aeruginosa) was no less than 16 µg/mL and the MIC [2] was 0.25 µg/mL (≈ 0.557 µM). For the same compound, the MIC [3] was 0.25 µg/mL (≈ 0.557 µM), the MIC (Escherichia coli [4]) was greater than 2 µg/mL and the MIC (Escherichia coli [5]) was 8 µg/mL (≈ 17.8 µM). The MIC (Staphylococcus aureus [6]) was 1 µg/mL (≈ 2.23 µM).

`CCC(CN)=C1CN(c2nc(Oc3ccc4c(c3)C(=O)NC4)nc3[nH]c4c(NC)cc(F)cc4c23)C1` showed an MIC (Staphylococcus aureus [1]) of 0.5 µg/mL (≈ 1.03 µM), an MIC (Pseudomonas aeruginosa) of 16 µg/mL (≈ 32.8 µM) and an MIC [2] of 0.06 µg/mL (≈ 0.123 µM). The MIC [3] was 0.06 µg/mL (≈ 0.123 µM), the MIC (Escherichia coli [4]) was greater than 8 µg/mL and the MIC (Escherichia coli [5]) was 8 µg/mL (≈ 16.4 µM). It also gave an MIC (Staphylococcus aureus [6]) of 0.5 µg/mL (≈ 1.03 µM).
